Compound activity (PubChem)
In the library only some 3.3% were active in any assay of this set; here they are far more common.
PMI act hi M6P = activators of human phosphomannose isomerase at near-saturating mannose 6-phosphate | P34949 | coupled PMI enzyme assay, resazurin fluorescence, 20 min; stronger effect = higher value; 1 = untreated enzyme, 0 = substrate-free blank | activation factor at 20 µM | hit rate 0.34% among 190,000 | AID 1216;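 active = activation factor of 2 or more at 20 µM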
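Test system: human phosphomannose isomerase with PGI, G6PDH, diaphorase coupling enzymes; amount: 15 ng/mL PMI; incubation: enzyme reaction with compound 20 min at room temperature; technique: resorufin fluorescence (Ex 544/Em 590 nm) from resazurin via diaphorase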
ABCB1 inh = inhibitors of human ABCB1 transporter, ABCG2 counter-screen; AID 1326; hit rate 0.067% among 190,000; inhibition, % at 6.6 µM; P08183; CCRF-Adr cells, JC-1 efflux, flow cytometry; in the data active = inhibition above about 40%;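 note: higher value means more JC-1 retained so stronger ABCB1 efflux block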
ABCG2 inh = inhibitors of human ABCG2 transporter, ABCB1 counter-screen | hit rate 0.1% among 190,000 | Q9UNQ0 | IgMXP3 cells, JC-1 efflux, flow cytometry | inhibition, % at 6.6 µM;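 active = inhibition above 80%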
Target sequence (Q9UNQ0 whole entry, looked up): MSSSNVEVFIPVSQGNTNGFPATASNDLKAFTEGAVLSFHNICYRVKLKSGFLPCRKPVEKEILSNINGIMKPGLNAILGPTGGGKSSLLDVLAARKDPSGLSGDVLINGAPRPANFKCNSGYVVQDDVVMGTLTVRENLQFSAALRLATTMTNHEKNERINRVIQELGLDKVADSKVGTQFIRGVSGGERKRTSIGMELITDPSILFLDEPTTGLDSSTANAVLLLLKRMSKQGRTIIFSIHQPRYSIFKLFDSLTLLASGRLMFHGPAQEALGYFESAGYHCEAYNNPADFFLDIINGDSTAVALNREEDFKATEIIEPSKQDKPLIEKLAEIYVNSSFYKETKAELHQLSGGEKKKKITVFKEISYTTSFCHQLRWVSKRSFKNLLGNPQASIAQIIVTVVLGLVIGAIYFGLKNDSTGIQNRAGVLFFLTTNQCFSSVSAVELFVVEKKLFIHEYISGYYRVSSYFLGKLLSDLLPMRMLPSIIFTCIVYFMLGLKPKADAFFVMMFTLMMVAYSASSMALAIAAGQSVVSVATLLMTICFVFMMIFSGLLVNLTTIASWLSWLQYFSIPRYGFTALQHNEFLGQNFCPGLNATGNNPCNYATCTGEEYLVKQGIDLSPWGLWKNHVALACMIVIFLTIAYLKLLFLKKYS
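System: two drug-resistant human cell lines, ABCG2 and ABCB1; controls: nicardipine high and DMSO low controls; times: 10 min exposure at 25 °C with rotation, no wash; detection: flow cytometry of retained JC-1 fluorescence; read-out basis: percent efflux inhibition, scaled nicardipine 100% to DMSO 0%; doses: one concentration, 6.6 µM final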
PMI activator = phosphomannose isomerase (human) activation; activation factor at 20 µM; purified human PMI, coupled resazurin fluorescence, 20 min; stronger effect = higher value; 1 = vehicle control, 0 substrate-free wells; hit rate 0.005% among 190,000; AID 1214; P34949;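 active = activation factor of 2 or more at 20 µM, relative to plate controls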
Cl transport mod = modulators of human KCC2 chloride dependent transport. Q9H2X9. KCC2 cells, thallium flux FluoZin-2 fluorescence. B-score of Tl+ flux slope (higher = more flux/activation; lower = inhibition) at 10 µM. hit rate 2.2% among 190,000. AID 1456;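 active = thallium flux slope and its plate-corrected score both differing from the plate sample mean at a set confidence after two filtering rounds, in either direction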;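 note: slope of fluorescence scaled to starting intensity during 10 to 20 s after thallium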
ROMK mod = modulates human ROMK potassium channel activity; AID 1918; Tet-inducible ROMK, thallium flux fluorescence; actives lie on both sides; hit rate 2% among 130,000; P48048; B-score at 10 µM;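 active = signal ratio slope over the read window, or its plate-corrected B-score, at least 3 SD from the plate mean, either direction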;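 note: B-score of the F/F0 ratio slope over 7 to 12 s after thallium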
ROMK hit retest = confirmation of human ROMK potassium channel modulators; shares compounds with ROMK mod; ROMK thallium flux, fluorescence ratio; stronger effect = lower value; normalized thallium flux (F/F0 slope) at 10 µM; hit rate 54% among 3,000;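 active = Flux at 10 µM at least 3 SD below or above vehicle control mean in one or both replicates; inconclusive = no clear call, values can overlap the other calls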
Large screens that a line does not name were inactive (follow-up assays come after a bar, where shown).

Cc1ccc(-n2c(O)c(/C=N/NC(=O)C3COc4ccccc4O3)c3ccccc3c2=O)cc1 (configuration not stated)	ROMK mod -2.7 | ROMK hit retest 0.052
CCCOCCOC(=O)C1=C(C)NC(=O)NC1c1cc(Cl)c(O)c(OC)c1 (configuration not stated)	none (no result: ROMK mod)
COc1ccc(/C=c2\s/c(=C\C(=O)C(C)(C)C)[nH]c2=O)cc1O	none (no result: PMI act hi M6P, ABCB1 inh, ABCG2 inh, PMI activator, ROMK mod)
CC(NC(=O)c1ccccc1)C(=O)N/N=C/c1cccc([N+](=O)[O-])c1 (configuration not stated)	none
O=C(COC(=O)C1c2ccccc2Oc2ccccc21)NC1CCS(=O)(=O)C1 (configuration not stated)	none (no result: ROMK mod)
O=C(NCCc1ccccc1)C(=O)NN=C1CCCC1	ROMK mod 2.8 | ROMK hit retest inactive
Cc1[nH]n(-c2c(Cl)cc(Cl)cc2Cl)c(=O)c1C=Nc1ccc(S(=O)(=O)N2CCOCC2)cc1	none
COC(=O)N/N=C1\CCCc2c(C)cc(C)cc21	none (no result: ROMK mod)
CCOC(=O)c1c(/N=C/N(C)C)sc(C)c1C	none
Cc1cccc(N(C(=O)c2csnn2)C(C(=O)NC(C)(C)C)c2cccnc2)c1 (configuration not stated)	ROMK mod 2.2 | ROMK hit retest inactive
c1ccc2c(-c3cc(C4CCNCC4)[nH]n3)cccc2c1	ROMK mod -4.4 | ROMK hit retest 0.064
CCn1c(/C=C/Nc2ccccc2)[n+](CC)c2ccc(Cl)cc21	ROMK mod -3.2 | ROMK hit retest inconclusive
Cc1cccc(N2C(=O)C(Cc3ccccc3)NC2=S)c1 (configuration not stated)	none (no result: ROMK mod)
O=C(CNC(=O)c1ccccc1F)Nc1ccccc1C(F)(F)F	none
CCCCCNC(=O)C(C#N)c1nc2ccccc2nc1N1CCCC1 (configuration not stated)	none (no result: ROMK mod)
O=C(c1ccccc1F)N1CCN(c2cccc(C(F)(F)F)c2)CC1	none (no result: ROMK mod)
NS(=O)(=O)c1ccc(CNC(=O)c2scc3c2CCCC3)cc1	none
CSc1nc2ccc(S(=O)(=O)NC3CCCCC3)cc2s1	ROMK mod -2.4 (no result: Cl transport mod) | ROMK hit retest inconclusive
Cn1nc(-c2ccc(Cl)cc2)c2cc(C(=O)NCCCN3CCCC3)sc21	none (no result: Cl transport mod, ROMK mod) | ROMK hit retest 0.059
CCOc1cccc(C(=O)NC(=S)Nc2ccc(N3CCCC3)cc2)c1	none (no result: Cl transport mod, ROMK mod)
Cc1[nH]n(-c2ccc(C(=O)O)cc2)c(=O)c1CCO	ROMK mod 3.8 | ROMK hit retest inactive
CCCC(=O)NC(C)c1nc2ccccc2n1C(C)C (configuration not stated)	none (no result: ROMK mod)
CCc1cc(SC#N)cc(CC)c1NC(=O)CCl	ROMK mod -3.6 | ROMK hit retest 0.047
COc1cccc(N2CCN(c3ncnc4c3cnn4-c3ccc(C)cc3C)CC2)c1	none (no result: ROMK mod) | ROMK hit retest inactive
COC(=O)c1c(NC(C)=O)sc2c1CCCC2	none (no result: ROMK mod)
CCN1C(=O)/C(=C/c2ccc(C)s2)NC1=S	ROMK mod 4.6 (no result: Cl transport mod) | ROMK hit retest inactive
CCS(=O)CCSc1nc2ccccc2s1 (configuration not stated)	none (no result: ROMK mod)
Cc1cc(OCCn2cc(/C(N)=N/O)c3ccccc32)ccc1Cl	none (no result: ROMK mod)
NC1=NC(c2ccccc2)N=C(Nc2ccccc2)N1 (configuration not stated)	none (no result: PMI act hi M6P, ABCB1 inh, ABCG2 inh, PMI activator, ROMK mod)
CCCCc1cc(=O)oc2cc(C)cc(O)c12	none (no result: ROMK mod) | ROMK hit retest 0.054
COc1ccc2nc(SCC(=O)Nc3nccs3)[nH]c2c1	none (no result: ROMK mod)
Clc1ccc(-c2cn3cccnc3n2)cc1	none
CCN1CCCc2cc(CN(CCN3CCOCC3)C(=O)Nc3ccc(C)c(C)c3)ccc21	ROMK mod -3.5 | ROMK hit retest 0.056
O=C1CCCCCN1Sc1ccccc1	none (no result: ROMK mod) | ROMK hit retest 0.043
COc1ccc(/C=C/C2=CCN(Cc3ccc(OC)cc3)CC2)cc1	none (no result: ROMK mod)
COC(=O)c1sc(-c2ccc(Cl)cc2)cc1NC(=O)COCC(=O)O	none (no result: PMI act hi M6P, ABCB1 inh, ABCG2 inh, PMI activator)
COc1ccc2c(c1OC)C(=O)OC2Nc1nc(-c2cc3ccccc3oc2=O)cs1 (configuration not stated)	none (no result: ROMK mod) | ROMK hit retest 0.04
NC(=O)N=Nc1c2[nH]c3ccccc3nc-2c2ccccc12	none (no result: PMI act hi M6P, ABCB1 inh, ABCG2 inh, PMI activator, ROMK mod)
Cn1cccc1C(=O)C(=O)Nc1cccc(Cl)c1Cl	none (no result: ROMK mod)
COc1ccc(NS(=O)(=O)c2cc(NC(=O)c3cc(F)c(F)c(F)c3F)ccc2N2CCCC2)cc1	none (no result: PMI act hi M6P, ABCB1 inh, ABCG2 inh, PMI activator, ROMK mod) | ROMK hit retest inactive
Cc1ccc(CNC(=O)C2CCCN(S(=O)(=O)c3c(C)noc3/C=C/N(C)C)C2)cc1 (configuration not stated)	none (no result: PMI act hi M6P, ABCB1 inh, ABCG2 inh, PMI activator, ROMK mod)
COc1cccc(C(c2nnnn2C(C)(C)C)N2CCN(C3CCCCC3)CC2)c1OC (configuration not stated)	ROMK mod -2.4 (no result: Cl transport mod) | ROMK hit retest inconclusive
Cc1ccc(S(=O)(=O)Nc2ccccn2)cc1[N+](=O)[O-]	ROMK mod -5.9 | ROMK hit retest inactive
CCN1CCS/C1=C\C=C\C1=[N+](CC)CCS1	none (no result: Cl transport mod, ROMK mod) | ROMK hit retest inconclusive
CC(=O)Nc1ccc(Cc2nc3c([nH]2)c(=O)n(C)c(=O)n3C)cc1	none (no result: PMI act hi M6P, ABCB1 inh, ABCG2 inh, PMI activator, ROMK mod)
Cc1ccc(/C=N/n2c(-c3ccco3)n[nH]c2=S)s1	none
CCCCCc1ccc(-c2nnc(N)s2)cc1	none (no result: Cl transport mod)
CC(=O)Nc1cccc(C(=O)/C=C/c2ccc(N(C)C)cc2)c1	ROMK mod -3.7 | ROMK hit retest 0.048
O=C(NCCc1ccccc1)C1CCCN1S(=O)(=O)c1ccccc1 (configuration not stated)	none
Cc1ccc(-c2cc(-c3ccccc3)c3c(N)c(S(C)(=O)=O)sc3n2)cc1	none (no result: Cl transport mod)
CC(C)(C)c1ccc(S(=O)(=O)N(CCCN2CCOCC2)Cc2cccs2)cc1	ROMK mod -3.5 | ROMK hit retest 0.052
N=c1c2c(-c3ccccc3)c(-c3ccccc3)n(Cc3ccccc3)c2ncn1CCCn1ccnc1	ROMK mod -4.4 | ROMK hit retest 0.05
CC12CCC(C/C1=N/NC(=O)Nc1ccccc1)C2(C)C (configuration not stated)	none
COc1ccc(NC(=O)CSc2nc3ccccc3c(=O)n2CCCN2CCCCC2)c(OC)c1	none (no result: Cl transport mod)
